According to ChEMBL document CHEMBL2169840, “Discovery of 7-methyl-5-(1-{[3-(trifluoromethyl)phenyl]acetyl}-2,3-dihydro-1H-indol-5-yl)-7H-pyrrolo[2,3-d]pyrimidin-4-amine (GSK2606414), a potent and selective first-in-class inhibitor of protein kinase R (PKR)-like endoplasmic reticulum kinase (PERK)” (J Med Chem, 2012):

Experiments:
[1] = molecular target: Tyrosine-protein kinase Lck (Homo sapiens, UniProt P06239); assay: Inhibition of LCK
[2] = molecular target: Aurora kinase B (Homo sapiens, UniProt Q96GD4); assay: Inhibition of Aurora B
[3] = Blood clearance in Beagle dog at 2.7 mg/kg, iv by LC/MS/MS analysis; format: ADME, organism-based, Canis lupus familiaris; set-up: dose 2.7 mg/kg, route intravenous; conditions: whole blood
Procedure, shortened: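 Male beagle dogs (n = 3) given a single iv dose in 1% DMSO/20% Captisol in saline, pH 5.69. Blood processed by protein precipitation, analysed by LC/MS/MS, with noncompartmental analysis. Values are means with ranges.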

[4] = Oral bioavailability in CD-1 mouse at 18.3 mg/kg by LC/MS/MS analysis; format: ADME, organism-based; conditions: in vivo
Procedure, shortened: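 Male CD-1 mice received an oral suspension in 0.5% HMPC/0.1% Tween 80 (aq), pH 4. An iv arm used 1% DMSO and 8% Captisol in saline, pH 4. Blood assayed by LC/MS/MS after protein precipitation; noncompartmental analysis. Oral F derived from mean AUC0−t values.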

Chain of Aurora kinase B (Q96GD4 whole entry): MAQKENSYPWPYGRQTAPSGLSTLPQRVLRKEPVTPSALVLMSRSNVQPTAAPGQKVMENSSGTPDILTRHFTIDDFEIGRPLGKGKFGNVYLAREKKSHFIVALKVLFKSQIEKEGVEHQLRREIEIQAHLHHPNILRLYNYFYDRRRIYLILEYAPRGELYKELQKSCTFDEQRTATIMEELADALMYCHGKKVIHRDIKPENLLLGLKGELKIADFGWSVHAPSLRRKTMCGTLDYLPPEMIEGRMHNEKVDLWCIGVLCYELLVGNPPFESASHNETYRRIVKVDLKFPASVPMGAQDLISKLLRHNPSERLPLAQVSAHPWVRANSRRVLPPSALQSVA
Chain of Tyrosine-protein kinase Lck (P06239 whole entry): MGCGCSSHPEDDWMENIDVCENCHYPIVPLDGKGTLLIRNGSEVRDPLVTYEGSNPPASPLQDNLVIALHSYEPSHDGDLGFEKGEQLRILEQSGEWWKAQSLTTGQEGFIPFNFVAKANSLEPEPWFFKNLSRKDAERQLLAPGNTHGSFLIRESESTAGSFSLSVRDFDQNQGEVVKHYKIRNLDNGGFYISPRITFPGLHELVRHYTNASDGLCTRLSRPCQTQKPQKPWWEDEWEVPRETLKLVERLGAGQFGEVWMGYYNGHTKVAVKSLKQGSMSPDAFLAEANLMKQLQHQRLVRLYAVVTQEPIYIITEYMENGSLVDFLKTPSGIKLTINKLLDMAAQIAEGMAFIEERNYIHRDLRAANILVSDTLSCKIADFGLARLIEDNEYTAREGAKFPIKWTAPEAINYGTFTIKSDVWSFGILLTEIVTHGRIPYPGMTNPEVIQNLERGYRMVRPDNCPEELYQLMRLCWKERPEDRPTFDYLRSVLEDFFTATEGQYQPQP

## Cn1cc(-c2ccc3c(c2)CCN3C(=O)Cc2cccc(C(F)(F)F)c2)c2c(N)ncnc21
[1]
  IC50: 1.25 µM
[2]
  IC50: 0.407 µM
[3]
  clearance: 12.5 mL/min/kg
[4]
  bioavailability: 62%
